Test [1] in a line: Inhibition of Phosphoinositide specific phospholipase C (PI-PLC) from Bacillus cereus on the internal face of the cell membrane. The essentials: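 Single-phase aqueous assay: recombinant B. cereus PI-PLC, final 5 nM, with 0.25 mM NPIP in 100 mM HEPES, 1 mM EDTA, pH 7, 0.008% PEG-8000, 25 °C. Inhibitor kept at least tenfold below cmc and added before substrate and enzyme. Initial rates at 399 nm over 4 min. IC50 is the mean of two experiments. Ki came from varying NPIP 0.1-0.5 mM at two inhibitor levels, fitted to competitive inhibition.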

Test [2] relates to Bacillus cereus. Description: Compound was tested for the inhibition of Phosphoinositide specific phospholipase C (PI-PLC) in the presence of buffer at concentration of 40.0 mM. More on the design: scale not given: the % may be the effect or the level left. The method, boiled down: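 Recombinant B. cereus PI-PLC, final 5 nM, with 0.25 mM NPIP (D-enantiomer) in 100 mM HEPES, 1 mM EDTA, pH 7, no PEG-600, 25 °C. Inhibitor added a few minutes before substrate and enzyme. Activity normalized to uninhibited control; mean of at least two separate experiments.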

Test [3] relates to Bacillus cereus. Description: Compound was tested for the inhibition of Phosphatidylinositol-Specific Phospholipase C (PI-PLC) in the presence of PEG-600 at concentration of 40.0 mM. Also on record: scale not given: the % may be the effect or the level left. The essentials:
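Recombinant B. cereus PI-PLC (E. coli periplasmic prep), final 5 nM, with 0.25 mM NPIP (D-enantiomer) in 90% crystallization precipitant solution (33% PEG-600, 0.16 M trisodium citrate-HCl pH 7.35, 46 mM HEPES pH 7), 25 °C. Inhibitor preincubated a few minutes before substrate and enzyme. p-Nitrophenolate followed at 399 nm for 4 min; activity normalized to uninhibited control.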

What is called IC50 is the concentration needed to halve the response being measured. In turn, `O[C@@H]1[C@H](O)[C@@H](O)[C@@H](O)[C@@]2(CO2)[C@@H]1O` came in with an IC50 in test [1] of more than 50000 µM. Same read-out and setting: then `CCCCCC(=O)OCC(COP(=O)(O)OC)OC(=O)CCCCC` (stereo not drawn), with 118 µM; and `CCCCCOCC(COP(=O)(O)OC)OCCCCC` (stereo not drawn), with 235 µM; and `O[C@H]1[C@@H](O)[C@@H](O)[C@@H](O)[C@@H](O)[C@@H]1O`, with 2000 µM. Same read-out and setting: then `CCCCCCOCC(COP(=O)(O)O)OCCCCCC` (stereo not drawn), with 55 µM; and `CCCCCCOCC(CC(F)(F)P(=O)(O)OC1C(O)C(O)C(O)C(O)C1O)OCCCCCC` (stereo not drawn), with 34 µM. For the molecule `CCCCCCCCOCC(COP(=O)(O)OC)OCCCCCCCC` (stereo not drawn), the Activity in the test on Bacillus cereus [2] was 14%; in the test on Bacillus cereus [3] (0.17 mM, in the assay text read “0.17 mM” for “40.0 mM”), 102%. Besides, half-maximal inhibition in test [1] (IC50) required 12 µM. The molecule `CCCCCCOCC(COP(=O)(O)OC)OCCCCCC` (stereo not drawn) had an IC50 in test [1] of 53 µM.

`CCCCCCOCC(CCP(=O)(O)O)OCCCCCC` (stereo not drawn) registered an IC50 in test [1] of 60 µM. With `O[C@H]1[C@H](O)[C@@H](O)[C@H](O)[C@@H](O)[C@H]1O` [INOSITOL], the Activity in the test on Bacillus cereus [2] was found to be 18%; with Bacillus cereus [3] (40.0 mM) it was 22%. In test [1], this molecule gave an IC50 of 10000 µM.

For the molecule `O=P(O)(O)OC1C(O)C(O)C(O)C(O)C1O` (stereo in doubt; form 1) [listing 1 of 2 here], the midpoint of inhibition in test [1], the IC50, lay at 43 µM. As to `CCCCCCOCC(CCP(=O)(O)OC1C(O)C(O)C(O)C(O)C1O)OCCCCCC` (stereo not drawn), the Activity in the test on Bacillus cereus [2] came out at 25%; in the test with Bacillus cereus [3] (0.25 mM, in the assay text read “0.25 mM” for “40.0 mM”), 100%. Inhibition in test [1] was half-maximal at 18 µM (IC50). For the molecule `O=P(O)(O)OC1C(O)C(O)C(O)C(O)C1O` (stereo in doubt; form 1) [listing 2 of 2 here], the Activity came out at 69% in the test on Bacillus cereus [2] and 56% with Bacillus cereus [3] (16.0 mM, in the assay text read “16.0 mM” for “40.0 mM”).

In turn, `O=C1C(O)C(O)C(O)C(O)C1O` (racemic) displayed an IC50 in test [1] of 3 µM. The same measure, in the same setting: with `O=P(O)(O)OC1C(O)C(O)C(O)C(O)C1O` (stereo in doubt; form 2) the figure was 56 µM. Consider `CCCCCCOCC(CCP(=O)(O)OC)OCCCCCC` (stereo not drawn), for which the IC50 in test [1] was 23 µM. For the molecule `O[C@H]1[C@H](O)[C@@H](O)[C@H](O)[C@@H](O)[C@@H]1O` [SCYLLITOL], the IC50 in test [1] turned out to be 410000 µM. Turning to `CCCCCC(=O)OCC(COP(=O)(O)O)OC(=O)CCCCC` (stereo not drawn), the IC50 in test [1] stood at 187 µM. On the same count and under the same terms, then `CCCCCCOCC(CC(F)(F)P(=O)(O)O)OCCCCCC` (stereo not drawn), with 45 µM; and `O=P1(O)OC2C(O)C(O)C(O)C(O)C2O1` (stereo not drawn), with 135000 µM. `O=C1C(O)C(O)C(O)C(O)C1O` (stereo in doubt) showed an IC50 in test [1] of 133 µM.
